According to ChEMBL document CHEMBL3352586, “Pyridyl benzamides as a novel class of potent inhibitors for the kinetoplastid Trypanosoma brucei” (J Med Chem, 2014):
Converted amounts (≈) assume the structure as drawn.

What was measured:
[1] = system: Trypanosoma brucei brucei; experiment: Antimicrobial activity against bloodstream form of Trypanosoma brucei brucei 427 after 48 hrs by alamar blue assay; type: functional, organism-based; details: Trypanosoma brucei, 427, 48 h
[2] = system: Trypanosoma brucei brucei; experiment: Antimicrobial activity against bloodstream form of Trypanosoma brucei brucei 427 at 10 uM after 48 hrs by alamar blue assay; type: functional; details: Trypanosoma brucei, 427, 48 h
[3] = Selectivity index, ratio of IC50 for HEK293 cells to IC50 for Trypanosoma brucei brucei 427; type: toxicity, cell-based; details: human, read-out: Ratio IC50
[4] = system: Trypanosoma brucei rhodesiense; experiment: Antimicrobial activity against bloodstream form of Trypanosoma brucei rhodesiense STIB 900 after 70 hrs by alamar blue assay; type: functional, organism-based; details: STIB 900, 70 h
How it was run: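 Trypanosoma brucei rhodesiense STIB 900 bloodstream-form trypomastigotes, with melarsoprol as reference drug.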

Leishmania donovani = experiment: Antimicrobial activity against amastigote form of Leishmania donovani MHOM/ET/67/L82 after 70 hrs by alamar blue assay; type: functional, organism-based; details: MHOM/ET/67/L82, 70 h
How it was run: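 Leishmania donovani MHOM-ET-67/L82 axenic amastigotes, with miltefosine as reference drug.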

Plasmodium falciparum = experiment: Antimicrobial activity against erythrocytic stage of Plasmodium falciparum NF54 infected in human washed RBC assessed as [3H]-hypoxanthine incorporation incubated for 48 hrs prior to [3H]-hypoxanthine addition measured after 24 hrs by liquid scintillation counting analysis; type: functional, organism-based
L6 = experiment: Cytotoxicity against rat L6 cells after 70 hrs by alamar blue assay; type: cell-based; details: L6, 70 h
How it was run: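 Cytotoxicity on the rat skeletal myoblast L-6 strain, with podophyllotoxin as reference drug.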

Trypanosoma cruzi = experiment: Antimicrobial activity against amastigote form of Trypanosoma cruzi Tulahuen C2C4 infected in rat L6 cells after 96 hrs by microscopic analysis; details: Tulahuen C2C4, L6, 96 h
[5] = Partition coefficient, log D of the compound at pH 7.4 by HPLC method; type: physicochemical; details: octanol/water
How it was run: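 Distribution coefficient at pH 7.4 was measured chromatographically.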

[6] = Kinetic solubility of the compound at 10 mg/ml at pH 2 by nephelometry; type: physicochemical; details: buffer, read-out: Kinetic_solubility
How it was run: (§1)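 Kinetic solubility was read by nephelometry at pH 2 and pH 6.5 and reported as μg/mL ranges.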

[7] = Kinetic solubility of the compound at 10 mg/ml at pH 6.5 by nephelometry; type: physicochemical; details: buffer, read-out: Kinetic_solubility; how it was run: as §1
[8] = Plasma protein binding in human […] by chromatographic method; type: ADME, cell-free; details: read-out: PPB (converted)
How it was run: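 Human plasma protein binding was estimated by a chromatographic method.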

Liver microsome [9] = experiment: Intrinsic clearance in human liver microsomes at 1 uM after 60 mins by LC-MS analysis; type: ADME; details: 1 h
How it was run: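 In vitro intrinsic clearance was measured in human liver microsomes and expressed per mg protein. A hepatic extraction ratio (E_H) was predicted from the in vitro data.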

Liver microsome [10] = experiment: Drug metabolism in human liver microsomes assessed as M+16(II) formation at 1 uM after 60 mins by LC-MS analysis in presence of NADPH/UDPGA; type: ADME; details: 1 h
Liver microsome [11] = experiment: Drug metabolism in human liver microsomes assessed as M+32 formation at 1 uM after 60 mins by LC-MS analysis in presence of NADPH/UDPGA; type: ADME; details: 1 h
Liver microsome [12] = experiment: Drug metabolism in human liver microsomes at 1 uM after 60 mins in absence of NADPH/UDPGA by LC-MS analysis; type: ADME; details: 1 h
Liver microsome [13] = experiment: Drug metabolism in human liver microsomes assessed as M-2 formation at 10 uM after 60 mins by LC-MS analysis in presence of NADPH; details: 1 h
Liver microsome [14] = experiment: Drug metabolism in human liver microsomes assessed as M+32 formation at 10 uM after 60 mins by LC-MS analysis in presence of NADPH; details: 1 h
Liver microsome [15] = experiment: Drug metabolism in human liver microsomes assessed as M+16(I) formation at 10 uM after 60 mins by LC-MS analysis in presence of NADPH; details: 1 h
Liver microsome [16] = experiment: Drug metabolism in human liver microsomes assessed as M+16(II) formation at 10 uM after 60 mins by LC-MS analysis in presence of NADPH; details: 1 h
[17] = Selectivity index, ratio of IC50 for rat L6 cells to IC50 for bloodstream form of Trypanosoma brucei rhodesiense STIB 900; type: toxicity, cell-based; details: read-out: Ratio IC50
How it was run: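 Bloodstream-form trypomastigotes of T. b. rhodesiense STIB 900 run with melarsoprol as reference drug. The counter-screen used the rat skeletal myoblast L-6 line, with podophyllotoxin as reference. The index is the L-6 IC50 divided by the parasite IC50.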

[18] = system: Trypanosoma brucei brucei; experiment: Trypanocidal activity against Trypanosoma brucei brucei after 24 hrs by hemocytometry relative to control; type: functional
How it was run: (§2)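 T.b. brucei parasites were seeded and held 24 h at 37 °C/5% CO₂. Compounds were diluted in DMEM and added to give the MIC, defined as the lowest concentration at the plateau (>95% activity) of the Alamar blue assay. Wells were viewed by microscope after 24, 48 and 72 h, and sampled wells were counted by hemocytometer. Percentage killed was taken against puromycin (1.15 μM) and 0.4% DMSO controls, in duplicate.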

[19] = system: Trypanosoma brucei brucei; experiment: Trypanocidal activity against Trypanosoma brucei brucei after 48 hrs by hemocytometry relative to control; type: functional; how it was run: as §2
[20] = system: Trypanosoma brucei brucei; experiment: Trypanocidal activity against Trypanosoma brucei brucei after 72 hrs by hemocytometry relative to control; type: functional; how it was run: as §2
Liver microsome [21] = experiment: Drug metabolism in human liver microsomes assessed as M-111 formation at 1 uM after 60 mins by LC-MS analysis in presence of NADPH; type: ADME; details: 1 h
Liver microsome [22] = experiment: Drug metabolism in human liver microsomes assessed as M+16 formation at 10 uM after 60 mins by LC-MS analysis in presence of NADPH; details: 1 h
Liver microsome [23] = experiment: Drug metabolism in human liver microsomes assessed as M+16 formation at 10 uM after 60 mins by LC-MS analysis in presence of NADPH/UDPGA; details: 1 h
Liver microsome [24] = experiment: Drug level in human liver microsomes treated with N-(5-fluoropyridin-2-yl)-2-methylbenzamide at 10 uM after 60 mins by LC-MS analysis in presence of NADPH; details: 1 h
Liver microsome [25] = experiment: Drug level in human liver microsomes treated with N-(4-chloropyridin-2-yl)-3-fluoro-2-methylbenzamide at 1 uM after 60 mins by LC-MS analysis in presence of NADPH; type: ADME; details: 1 h

SMILES | IC50 [1] [µM] | selectivity ratio [3] | IC50 [4] [µM] | IC50 (Leishmania donovani) [µM] | IC50 (Plasmodium falciparum) [µM] | IC50 (L6) [µM] | IC50 (Trypanosoma cruzi) [µM] | logD [5] | solubility kinetic [6] [µg/mL] | solubility kinetic [7] [µg/mL] | fraction unbound [8] | CLint (Liver microsome [9]) [µL/min/mg] | other results
Cc1ccccc1C(=O)Nc1ccccn1 | 3.03 | 27.5 | 2.1 | 48 | 36 | 156 | 152 | – | – | – | – | – | inhibition at 10 µM [2]: 80%
Cc1ccnc(NC(=O)c2ccccc2C)c1 | 2.1 | > 37 | 0.36 | > 133 | 124 | 146 | 173 | 2.8 | > 100 | 25 (≈ 110 µM) | 0.299 | 129 | –
Cc1ccccc1C(=O)Nc1cc(Cl)ccn1 | 2.1 | > 38 | 0.61 | 168 | 88 | 224 | 168 | 3.4 | 25 (≈ 101 µM) | 12.5 (≈ 50.7 µM) | 0.134 | 128 | –
Cc1ccccc1C(=O)Nc1cc(C#Cc2ccccc2)ccn1 | 1.7 | > 51 | 0.061 | > 96 | 9.7 | 198 | 71 | 4.7 | 1.6 (≈ 5.12 µM) | < 1.6 | 0.017 | 27 | –
Cc1ccccc1C(=O)Nc1cc(-c2ccccc2)ccn1 | 2 | 31 | 0.97 | > 124 | 91 | 70 | 66 | – | – | – | – | – | –
Cc1ccccc1C(=O)Nc1ccc(F)cn1 | – | – | – | – | – | – | – | 2.7 | 25 (≈ 109 µM) | 25 (≈ 109 µM) | 0.44 | 43 | Drug metabolism (Liver microsome [10]): metabolite_detected; Drug metabolism (Liver microsome [11]): metabolite_detected; Drug metabolism (Liver microsome [12]): metabolite_notdetected; inhibition at 10 µM [2]: 33%; Drug metabolism (Liver microsome [13]): metabolite_detected; Drug metabolism (Liver microsome [14]): metabolite_detected; Drug metabolism (Liver microsome [15]): metabolite_detected; Drug metabolism (Liver microsome [16]): metabolite_detected
Cc1c(F)cccc1C(=O)Nc1ccccn1 | 0.89 | 94 | 0.61 | > 131 | 103 | 310 | 198 | 2.6 | 50 (≈ 217 µM) | 25 (≈ 109 µM) | 0.321 | 58 | –
Cc1cc(Br)ccc1C(=O)Nc1ccccn1 | 1.1 | 60 | 0.045 | > 103 | 48 | 193 | 100 | 3.2 | > 100 | > 100 | 0.119 | 97 | selectivity ratio [17]: > 4000
Cc1ccc(C(=O)Nc2ccccn2)c(C)c1 | 0.98 | 85 | 0.24 | > 133 | 93 | 283 | 187 | – | – | – | – | – | –
Cc1c(C(=O)Nc2ccccn2)ccc(F)c1F | 0.41 | 205 | 0.1 | > 121 | 17 | 308 | 176 | 2.8 | 50 (≈ 201 µM) | 25 (≈ 101 µM) | 0.361 | 154 | Activity [18]: 92%; Activity [19]: 99.95%; Activity [20]: 99.9%
Cc1ccnc(NC(=O)c2ccc(F)c(F)c2C)c1 | 0.9 | 93 | 0.64 | > 113 | 72 | 223 | 147 | – | – | – | – | – | –
Cc1c(F)cccc1C(=O)Nc1cc(Cl)ccn1 | 0.47 | 177 | – | – | – | – | – | 2.3 | 12.5 (≈ 47.2 µM) | 12.5 (≈ 47.2 µM) | 0.283 | 254 | Drug metabolism (Liver microsome [11]): metabolite_detected; Drug metabolism (Liver microsome [21]): metabolite_detected; Activity [18]: 64.23%; Activity [19]: 83.7%; Activity [20]: 98.8%; Drug metabolism (Liver microsome [14]): metabolite_detected; Drug metabolism (Liver microsome [22]): metabolite_detected; Drug metabolism (Liver microsome [23]): metabolite_detected
Cc1ccccc1C(=O)N(O)c1ccc(F)cn1 | – | – | – | – | – | – | – | – | – | – | – | – | Drug metabolism (Liver microsome [24]): metabolite_detected
Cc1ccccc1C(=O)Nc1ccc(O)cn1 | – | – | – | – | – | – | – | – | – | – | – | – | Drug metabolism (Liver microsome [24]): metabolite_detected
Cc1c(F)cccc1C(N)=O | – | – | – | – | – | – | – | – | – | – | – | – | Drug metabolism (Liver microsome [25]): metabolite_detected
CCN(CC)CCCC(C)Nc1ccnc2cc(Cl)ccc12 (stereo not drawn) [CHLOROQUINE] | – | – | – | – | – | – | – | – | – | – | – | – | EC50 (Plasmodium falciparum): 0.11 µg/mL (≈ 0.344 µM)
N=C(N)c1ccc(OCCCCCOc2ccc(C(=N)N)cc2)cc1 [PENTAMIDINE] | – | – | – | – | – | – | – | – | – | – | – | – | Activity [18]: 58.1%; Activity [19]: 100%; Activity [20]: 100%
COc1ccc(C[C@H](N)C(=O)N[C@H]2[C@@H](O)[C@H](n3cnc4c(N(C)C)ncnc43)O[C@@H]2CO)cc1 [PUROMYCIN] | – | – | – | – | – | – | – | – | – | – | – | – | Activity [18]: 100%; Activity [19]: 100%; Activity [20]: 100%
